In experiment [1] the test system is SH-SY5Y. The experiment can be described thus: Cytotoxicity against SH-SY5Y cells assessed as cell viability after 48 hrs by MTT method. Type of experiment: functional, cell-based. As to conditions: Homo sapiens. In short, it runs like this:
(§1)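 SH-SY5Y human neuroblastoma cells exposed to compounds for 48 h; viability read by MTT; dose–response curves; highest concentration tested 100 μM.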

Experiment [2] has as its system SH-SY5Y. The experiment can be described thus: Cytotoxicity against SH-SY5Y cells assessed as cell viability upto 100 uM after 48 hrs by MTT method. As to conditions: Homo sapiens. The experiment is classed as functional, cell-based. In short, it runs like this:
as §1

Experiment [3] concerns SH-SY5Y. The experiment can be described thus: Cytotoxicity against SH-SY5Y cells assessed as cell viability above 10 uM after 48 hrs by MTT method. The experiment is classed as functional, cell-based. As to conditions: Homo sapiens. In short, it runs like this:
as §1

In the next experiment the target is Tubulin (Homo sapiens) (UniProt P68371+Q9H4B7+P0DPH7+P68366+Q13509+Q71U36+P04350+Q3ZCM7+P07437+P68363+Q9BQE3+Q6PEY2+Q13885+Q9BVA1+Q9BUF5). The experiment can be described thus: Induction of tubulin depolymerization after 16 hrs. Type of experiment: protein-complex assay. The method in brief: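 Cells treated 16 h with tubulin-disrupting agents; proteins harvested in presence of paclitaxel to fix polymerized and unpolymerized tubulin; soluble (non-polymerized) and pellet (polymerized) fractions run on SDS-PAGE and immunoblotted with monoclonal mouse anti-tubulin antibody.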

Active and inactive are the calls of the source. No cut-off for these calls is given here.

For the compound `COc1cc2c(c(OC)c1OC)-c1cc3c(cc1Cc1cnnn1C2)OCO3`, the IC50 in the experiment on SH-SY5Y [1] is 1100 nM.

Take `COc1cc(C(O)c2cnnn2Cc2ccc3c(c2)OCO3)cc(OC)c1OC` (stereo unspecified): the Activity entry in the experiment with SH-SY5Y [2] was “Not toxic”.

For `COc1cc(Cn2nncc2Cc2ccc3c(c2)OCO3)cc(OC)c1OC`, in the experiment on SH-SY5Y [2], the Activity entry was “Not toxic”.

With `COc1cc2c(c(OC)c1OC)-c1cc3c(cc1Cn1nncc1C2)OCO3`, the Activity entry in the experiment with SH-SY5Y [3] was “Toxic”.

In the case of `CC(=O)O[C@H]1C(=O)[C@@]2(C)[C@H]([C@H](OC(=O)c3ccccc3)[C@]3(O)C[C@H](OC(=O)[C@H](O)[C@@H](NC(=O)c4ccccc4)c4ccccc4)C(C)=C1C3(C)C)[C@]1(OC(C)=O)CO[C@@H]1C[C@@H]2O`, on Tubulin (Homo sapiens), the outcome was inactive.

Take `COc1cc(C2c3cc4c(cc3Cn3nncc32)OCO4)cc(OC)c1OC` (racemic): in the experiment with SH-SY5Y [1], the IC50 was determined as 1500 nM. For the same compound, the result on Tubulin (Homo sapiens) was Active.

Regarding `COc1cc([C@@H]2c3cc4c(cc3[C@H](O)[C@H]3COC(=O)[C@H]23)OCO4)cc(OC)c1OC` [PODOFILOX], the half-inhibitory concentration (IC50) in the experiment on SH-SY5Y [1] worked out at 7 nM. Moreover, the outcome at Tubulin (Homo sapiens) was Active.

For the compound `COc1ccc(/C=C\c2cc(OC)c(OC)c(OC)c2)cc1O`, on Tubulin (Homo sapiens), the result was Active.

As for `COc1cc(Cc2cnnn2Cc2ccc3c(c2)OCO3)cc(OC)c1OC`, in the experiment on SH-SY5Y [2], the Activity result was “Not toxic”.
